From ChEMBL document CHEMBL5257157, “Biological evaluation of novel amidino substituted coumarin-benzazole hybrids as promising therapeutic agents” (RSC Med Chem, 2023)

Key:
[1] = Antioxidant activity assessed as DPPH radical scavenging activity incubated for 5 mins by absorbance based microplate reader analysis; type: functional
Procedure, shortened: (§1)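 Pure compounds tested in three colorimetric antioxidant assays, each run alongside the reference BHT. […] ABTS: direct reaction with ABTS•+ radical cation, reported as IC50. DPPH: scavenging of the stable DPPH radical by proton or electron donation, reported as IC50. FRAP: reducing power, expressed as mmolFe2+/mmolC.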

[2] = test system: Zika virus; test: Antiviral activity against Zika virus Mr776 infected in human Huh-7 cells assessed as inhibition of virus-induced cytopathogenic effect incubated for 3 to 7 days by MTS assay; type: functional, organism-based; settings: Mr776, Huh-7
[3] = test system: CAPAN-1; test: Antiproliferative activity against human CAPAN-1 cells assessed as inhibition of cell growth incubated for 72 hrs by CellTiter96 Aqueous One Solution cell proliferation assay; type: functional, cell-based; settings: CAPAN-1, 72 h
[4] = test system: Human coronavirus OC43; test: Antiviral activity against HCoV-OC43 infected in human HEL 299 cells assessed as inhibition of virus-induced cytopathogenic effect incubated for 3 to 7 days by MTS assay; type: functional, organism-based; settings: Betacoronavirus 1, HEL 299
[5] = test system: Human alphaherpesvirus 1; test: Antiviral activity against HSV-1 KOS infected in human HEL 299 cells assessed as inhibition of virus-induced cytopathogenic effect incubated for 3 to 7 days by MTS assay; type: functional, organism-based; settings: Human alphaherpesvirus 1, KOS
[6] = test system: NCI-H460; test: Antiproliferative activity against human NCI-H460 cells assessed as inhibition of cell growth incubated for 72 hrs by CellTiter96 Aqueous One Solution cell proliferation assay; type: functional, cell-based; settings: NCI-H460, 72 h
[7] = test system: Respiratory syncytial virus; test: Antiviral activity against RSV infected in human HEL 299 cells assessed as inhibition of virus-induced cytopathogenic effect incubated for 3 to 7 days by MTS assay; type: functional, organism-based
[8] = test system: Influenza B virus; test: Antiviral activity against influenza B virus infected in dog MDCK cells assessed as inhibition of virus-induced cytopathogenic effect incubated for 3 to 7 days by MTS assay; type: functional, organism-based
[9] = test system: Influenza A virus; test: Antiviral activity against influenza virus H3N2 infected in dog MDCK cells assessed as inhibition of virus-induced cytopathogenic effect incubated for 3 to 7 days by MTS assay; type: functional, organism-based
[10] = test system: HL-60; test: Antiproliferative activity against human HL-60 cells assessed as inhibition of cell growth incubated for 72 hrs by CellTiter96 Aqueous One Solution cell proliferation assay; type: functional, cell-based; settings: HL-60, 72 h
[11] = Cytotoxicity against human HEL 299 cells assessed as inhibition of cell growth incubated for 72 hrs by CellTiter96 Aqueous One Solution cell proliferation assay; type: toxicity, cell-based
[12] = Antiproliferative activity against human DND41 cells assessed as inhibition of cell growth incubated for 72 hrs by CellTiter96 Aqueous One Solution cell proliferation assay; type: functional, cell-based; settings: DND41, 72 h
[13] = test system: Yellow fever virus; test: Antiviral activity against Yellow fever virus 17D infected in human Huh-7 cells assessed as inhibition of virus-induced cytopathogenic effect incubated for 3 to 7 days by MTS assay; type: functional, organism-based
[14] = test system: K562; test: Antiproliferative activity against human K562 cells assessed as inhibition of cell growth incubated for 72 hrs by CellTiter96 Aqueous One Solution cell proliferation assay; type: functional, cell-based; settings: K562, 72 h
[15] = Antioxidant activity assessed as ABTS radical scavenging activity incubated for 5 mins by absorbance based microplate reader analysis; type: functional; procedure, shortened: as §1
[16] = test system: Human coronavirus 229E; test: Antiviral activity against HCoV-229E infected in human HEL 299 cells assessed as inhibition of virus-induced cytopathogenic effect incubated for 3 to 7 days by MTS assay; type: functional, organism-based
[17] = test system: Z-138; test: Antiproliferative activity against human Z138 cells assessed as inhibition of cell growth incubated for 72 hrs by CellTiter96 Aqueous One Solution cell proliferation assay; type: functional, cell-based; settings: Z-138, 72 h
[18] = Antioxidant activity assessed as reduction of Fe3+ complex to Fe2+ analogue by measuring mmolFe2+/mmolc by FRAP assay; type: functional; procedure, shortened: as §1
[19] = test system: Huh-7; test: Cytotoxicity against human Huh-7 cells assessed as inhibition of cell growth incubated for 72 hrs by CellTiter96 Aqueous One Solution cell proliferation assay; type: functional
[20] = Antiviral activity against HCoV-NL63 infected in human Huh-7 cells assessed as inhibition of virus-induced cytopathogenic effect incubated for 3 to 7 days by MTS assay; type: functional, cell-based; settings: Human coronavirus NL63, Huh-7
[21] = test system: Influenza A virus; test: Antiviral activity against influenza virus H1N1 infected in dog MDCK cells assessed as inhibition of virus-induced cytopathogenic effect incubated for 3 to 7 days by MTS assay; type: functional, organism-based
[22] = test system: LN-229; test: Antiproliferative activity against human LN-229 cells assessed as inhibition of cell growth incubated for 72 hrs by CellTiter96 Aqueous One Solution cell proliferation assay; type: functional, cell-based; settings: LN-229, 72 h
[23] = Cytotoxicity against dog MDCK cells assessed as inhibition of cell growth incubated for 72 hrs by CellTiter96 Aqueous One Solution cell proliferation assay; type: toxicity, cell-based, Canis lupus familiaris
[24] = test system: Sindbis virus; test: Antiviral activity against Sindbis virus infected in human Huh-7 cells assessed as inhibition of virus-induced cytopathogenic effect incubated for 3 to 7 days by MTS assay; type: functional, organism-based
[25] = test system: CCRF-CEM; test: Antiproliferative activity against human CEM cells assessed as inhibition of cell growth; type: functional, cell-based

Structure (SMILES)	IC50 [1] [µM]	EC50 [2] [µM]	IC50 [3] [µM]	EC50 [4] [µM]	EC50 [5] [µM]	IC50 [6] [µM]	EC50 [7] [µM]	EC50 [8] [µM]	EC50 [9] [µM]	IC50 [10] [µM]	CC50 at 72 h [11] [µM]	IC50 [12] [µM]	EC50 [13] [µM]	IC50 [15] [µM]	EC50 [16] [µM]	CC50 [19] [µM]	EC50 [20] [µM]	EC50 [21] [µM]	CC50 at 72 h [23] [µM]	EC50 [24] [µM]	also measured
O=c1oc2ccccc2c(Cl)c1-c1nc2cc(C3=NCCN3)ccc2[nH]1	440	> 100	99.3	> 100	> 100	> 100	> 100	> 100	> 100	55.7	99.5	36.5	> 100	370	> 100	85	> 100	> 100	92.1	> 100	IC50 [14]: > 100 µM; IC50 [17]: 50.5 µM; Activity [18]: 35.1 mmol/mmol; IC50 [22]: > 100 µM
CCN(CC)c1ccc2cc(-c3nc4cc(C5=NCCCN5)ccc4[nH]3)c(=O)oc2c1	610	77.7	66.7	> 100	> 100	> 100	73.3	> 100	> 100	63.8	> 100	10.8	72.6	110	> 100	> 100	> 100	> 100	43.4	> 100	IC50 [14]: 63.5 µM; IC50 [17]: 67.3 µM; Activity [18]: 28.8 mmol/mmol; IC50 [22]: 97 µM
Cc1ccc2oc(=O)c(-c3nc4cc(C5=NCCCN5)ccc4[nH]3)c(Cl)c2c1	520	> 100	71.9	74.2	> 100	> 100	64.1	> 100	> 100	64.2	> 100	16.9	> 100	460	> 100	78.7	> 100	> 100	77.1	> 100	IC50 [14]: > 100 µM; IC50 [17]: 48.1 µM; Activity [18]: 47.8 mmol/mmol; IC50 [22]: > 100 µM
CCN(CC)c1ccc2cc(-c3nc4cccnc4s3)c(=N)oc2c1	–	–	–	–	–	–	–	–	–	–	–	–	–	–	–	–	–	–	–	–	IC50 [25]: 0.17 µM
CC(N)C12CC3CC(CC(C3)C1)C2 (stereo not given) [RIMANTADINE]	–	–	–	–	–	–	–	> 100	0.05	–	–	–	–	–	–	–	–	5	> 100	–	–
CC(=O)N[C@H]1[C@H]([C@H](O)[C@H](O)CO)OC(C(=O)O)=C[C@@H]1NC(=N)N [ZANAMIVIR]	–	–	–	–	–	–	–	0.05	16.8	–	–	–	–	–	–	–	–	0.1	> 100	–	–
Cc1cc(C(C)(C)C)c(O)c(C(C)(C)C)c1 [BUTYLATED HYDROXYTOLUENE]	25	–	–	–	–	–	–	–	–	–	–	–	–	180	–	–	–	–	–	–	–
CCC(CC)COC(=O)[C@H](C)N[P@](=O)(OC[C@H]1O[C@@](C#N)(c2ccc3c(N)ncnn23)[C@H](O)[C@@H]1O)Oc1ccccc1 [REMDESIVIR]	–	0.7	–	0.06	–	–	0.03	–	–	–	> 10	–	6.2	–	0.06	> 10	0.03	–	–	> 10	–
CCN(CC)c1ccc2cc(-c3nc4ccc(C5=NCCN5)cc4s3)c(=O)oc2c1	–	> 100	80.6	69.7	47.9	> 100	> 100	> 100	> 100	> 100	> 100	10.2	> 100	2190	> 100	54.2	> 100	> 100	64.2	> 100	IC50 [14]: 65.5 µM; IC50 [17]: 11.3 µM; Activity [18]: 2.84 mmol/mmol; IC50 [22]: > 100 µM
